# Published values gathered from unrelated publications.
# Each line is one published result; the experiments were not run side by side.
# Target: Serine/threonine-protein kinase RIO3 (RIOK3, Homo sapiens, UniProt O14730)
# Sequence (O14730 1-519, as in one of the studies): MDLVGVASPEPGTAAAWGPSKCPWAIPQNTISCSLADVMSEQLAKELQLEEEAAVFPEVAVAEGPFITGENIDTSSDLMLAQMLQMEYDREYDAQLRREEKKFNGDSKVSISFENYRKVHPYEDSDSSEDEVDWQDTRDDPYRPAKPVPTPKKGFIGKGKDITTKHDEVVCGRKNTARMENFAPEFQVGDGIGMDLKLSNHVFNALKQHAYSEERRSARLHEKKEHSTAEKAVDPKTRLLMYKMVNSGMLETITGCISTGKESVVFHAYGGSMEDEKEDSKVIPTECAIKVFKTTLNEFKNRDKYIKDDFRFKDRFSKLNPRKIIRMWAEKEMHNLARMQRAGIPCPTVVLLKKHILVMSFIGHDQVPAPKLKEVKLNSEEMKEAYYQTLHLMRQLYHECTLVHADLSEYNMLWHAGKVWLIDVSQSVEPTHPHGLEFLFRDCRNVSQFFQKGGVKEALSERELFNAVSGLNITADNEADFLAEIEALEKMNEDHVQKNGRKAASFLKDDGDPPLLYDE
SMILES,assay,conditions,remaining binding
COc1ncc2cc3ccccc3nc2c1C#N,"cell-free assay, competition with immobilised ligand",5 µM,97%
O=C(c1ccc(Nc2ncc(Cl)c(-c3cc4ccccc4s3)n2)cc1)N1CCC(N2CCCC2)CC1,"binding, competition with immobilised ligand",1 µM,0%
CN(C)c1nccc(-c2cnn3ncccc23)n1,binding,1 µM,100%
CCS(=O)(=O)c1cc2cc(C[C@](O)(CC(C)(C)c3ccc(F)cc3C(N)=O)C(F)(F)F)[nH]c2cn1,"cell-free assay, competition with immobilised ligand",1 µM,91%
c1cncc(-c2cccc(Nc3nccc(NC4CCCCC4)n3)c2)c1,"binding, competition with immobilised ligand",10 µM,80%
c1cnn2ncc(-c3ccnc(N4CCC45COC5)n3)c2c1,binding,1 µM,93%
Nc1ncc2c(n1)-c1c([nH]c3ccc(C#CC4CC4)cc13)CCCC2,"binding, competition with immobilised ligand",1 µM,75%
N[C@H]1CCN(c2nccc(-c3cnn4ncccc34)n2)C1,binding,1 µM,81%
O=C(NCCCN1CCOCC1)c1ccc(Nc2ncc(Cl)c(-c3ccc(Cl)s3)n2)cc1,"binding, competition with immobilised ligand",1 µM,0.4%
CNC(=O)c1ccc(Nc2ncc(C(F)(F)F)c(NCc3nccnc3N(C)S(C)(=O)=O)n2)cc1,"cell-free assay, competition with immobilised ligand",0.1 µM,55%
O=C(Nc1c[nH]nc1C(=O)NC1CCNCC1)c1cc(F)cc(F)c1,"binding, competition with immobilised ligand",1 µM,100%
CO[C@@H](C)c1c(Nc2ccc([C@@H](N(C)C(=O)C3CCS(=O)(=O)CC3)C(F)(F)F)cc2)cnc2cc(Cl)nn12,"cell-free assay, competition with immobilised ligand",1 µM,90%
C[C@@H]1CCN(c2nccc(-c3cnn4ncccc34)n2)C1,binding,1 µM,100%
O=C(NCCCN1CCOCC1)c1ccc(Nc2nccc(-c3cc4ccccc4s3)n2)cc1,"binding, competition with immobilised ligand",1 µM,1.7%
CCCOc1ccc([C@@H]2[C@@H](C(=O)O)[C@H](c3ccc4c(c3)OCO4)CN2CC(=O)Nc2c(CC)cccc2CC)cc1,"cell-free assay, competition with immobilised ligand",1 µM,100%
CNC(=O)[C@@H]1CC[C@@H](n2c(-c3ccc4cnccc4c3)nc3ccc(C(=O)NCc4cccc(C(N)=O)c4)cc32)C1,"binding, competition with immobilised ligand",1 µM,88%
COc1cc(-c2cn(C3CCc4ccccc4N(CC(F)(F)F)C3=O)nn2)ccc1-n1ccc(C)n1 (stereo not shown),"cell-free assay, competition with immobilised ligand",1 µM,100%
F[C@@H]1CCN(c2nccc(-c3cnn4ncccc34)n2)C1,binding,1 µM,85%
O=C1NC(c2ccccn2)Sc2ccccc21 (stereo not shown),"cell-free assay, competition with immobilised ligand",1 µM,91%
FC(F)(F)Oc1cccc(-c2cnc3ccc(-c4ccncc4)nn23)c1,"binding, competition with immobilised ligand",5 µM,16%
Cc1cnn2ncc(-c3ccnc(N(C)C)n3)c2c1,binding,1 µM,100%
O=C(N1CCS(=O)(=O)CC1)N1C[C@H](c2ccc(OC(F)(F)F)cc2)C[C@H](c2nc(C3CC3)no2)C1,"cell-free assay, competition with immobilised ligand",1 µM,85%
